Assay [1] relates to HCT-8. Briefly: Induction of nitric oxide release in human HCT8 cells at 100 uM incubated for 150 mins by Griess assay. It counts as functional, cell-based. In outline:
(§1)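 Cells (1 × 10^6/well) treated in triplicate with compound at 100 µM for 150 min. Lysates mixed with Griess reagent for 10 min at 37 °C and read at 540 nm. Nitrite quantified from a sodium nitrite standard curve; 0.4% DMSO-treated cells served as background. Mean ± SD of three experiments.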

Assay [2] concerns HCT-8. Briefly: Induction of nitric oxide release in 5-FU resistant human HCT8 cells at 100 uM incubated for 150 mins by Griess assay. It counts as functional, cell-based. In a few lines:
as §1

For a further assay, the system named is CCD-841CoN. Kind of assay: Induction of nitric oxide release in human CCD-841-CoN cells at 100 uM incubated for 150 mins by Griess assay. The assay is classed as functional, cell-based. In outline: as §1
Assay [3] can be described thus: Antiproliferative activity against human HCT8 cells assessed as inhibition of cell proliferation at 1 uM after 72 hrs by MTT assay. It counts as functional. The note with it: HCT-8, 72 h, read-out: GI. In outline:
(§2)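 Cells grown in DMEM with 10% FBS and exposed to compound at 1 µM for 72 h. Proliferation measured by MTT at 570 nm and expressed as % inhibition versus untreated cells. Mean ± SD of three independent experiments.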

Assay [4] is described as follows: Antiproliferative activity against 5-FU resistant human HCT8 cells assessed as inhibition of cell proliferation at 1 uM after 72 hrs by MTT assay. The assay is classed as functional. The note with it: HCT-8, 72 h, read-out: GI. In outline:
as §2

Assay [5] in a line: Antiproliferative activity against human HCT8 cells assessed as inhibition of cell proliferation after 72 hrs by MTT assay. The assay is classed as functional, cell-based. The note with it: HCT-8, 72 h. In outline: (§3)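 Cells (1.0 × 10^4/well) grown overnight in DMEM with 10% FBS. Treated in triplicate with eight concentrations ([…]) of compound from DMSO stock, final DMSO <0.4%, for 72 h. MTT added for the last 4 h, formazan dissolved in DMSO, read at 570 nm. Inhibition = (Acontrol−Atreated)/Acontrol. IC50 given as mean ± SD of three independent experiments.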

Assay [6] is described as follows: Antiproliferative activity against 5-FU resistant human HCT8 cells assessed as inhibition of cell proliferation after 72 hrs by MTT assay. The assay is classed as functional, cell-based. The note with it: HCT-8, 72 h. In a few lines:
as §3

A short description of assay [7]: Antiproliferative activity against human CCD-841-CoN cells assessed as inhibition of cell proliferation after 72 hrs by MTT assay. The assay is classed as cell-based. In outline: as §3

Each structure is given as a SMILES string. Activity calls are given as the source filed them. No cut-off for these calls is given here.

Experimental findings from ChEMBL document CHEMBL3414437, “Synthesis of CDDO-amino acid-nitric oxide donor trihybrids as potential antitumor agents against both drug-sensitive and drug-resistant colon cancer” (J Med Chem, 2015) are described below.

On to `CC1(C)CC[C@]2(C(=O)N3CCC[C@H]3C(=O)OCCCOc3no[n+]([O-])c3S(=O)(=O)c3ccccc3)CC[C@]3(C)[C@H](C(=O)C=C4[C@@]5(C)C=C(C#N)C(=O)C(C)(C)[C@@H]5CC[C@]43C)[C@@H]2C1`, for which the result in the assay with HCT-8 [1], in the assay on HCT-8 [2] and in the assay on CCD-841CoN was inactive.
As for `CC1(C)CC[C@]2(C(=O)NCC(=O)OCCCCOc3no[n+]([O-])c3S(=O)(=O)c3ccccc3)CC[C@]3(C)[C@H](C(=O)C=C4[C@@]5(C)C=C(C#N)C(=O)C(C)(C)[C@@H]5CC[C@]43C)[C@@H]2C1`, the inhibition of growth at 1 µM in assay [3] and in assay [4] was more than 90% in each case. Besides, the IC50 in assay [5] amounted to 0.383 µM; in assay [6], 0.315 µM; in assay [7] it was 1.12 µM.
On to `CC1(C)CC[C@]2(C(=O)N3CCC[C@H]3C(=O)OCCCCCCOc3no[n+]([O-])c3S(=O)(=O)c3ccccc3)CC[C@]3(C)[C@H](C(=O)C=C4[C@@]5(C)C=C(C#N)C(=O)C(C)(C)[C@@H]5CC[C@]43C)[C@@H]2C1`, for which the outcome in the assay with HCT-8 [1], with HCT-8 [2] and with CCD-841CoN was inactive.
As to `CC1(C)CC[C@]2(C(=O)NCC(=O)O)CC[C@]3(C)[C@H](C(=O)C=C4[C@@]5(C)C=C(C#N)C(=O)C(C)(C)[C@@H]5CC[C@]43C)[C@@H]2C1`, the 50% inhibitory concentration (IC50) in assay [5] was 3.19 µM; in assay [6], 2.26 µM. Further, the result in the assay on HCT-8 [1] and in the assay on HCT-8 [2] was inactive.
`C[C@@H](NC(=O)[C@]12CCC(C)(C)C[C@H]1[C@H]1C(=O)C=C3[C@@]4(C)C=C(C#N)C(=O)C(C)(C)[C@@H]4CC[C@@]3(C)[C@]1(C)CC2)C(=O)OCC#CCOc1no[n+]([O-])c1S(=O)(=O)c1ccccc1`: the inhibition of growth at 1 µM in assay [3] and in assay [4] was more than 90% each time. In addition, the IC50 worked out at 0.37 µM in assay [5], 0.276 µM in assay [6] and 0.958 µM in assay [7]. Moreover, the result in the assay on HCT-8 [1] and in the assay with HCT-8 [2] was Active. Moreover, in the assay with CCD-841CoN, the outcome was inactive.
Consider `CC1(C)CC[C@]2(C(=O)N3CCC[C@H]3C(=O)OCC#CCOc3no[n+]([O-])c3S(=O)(=O)c3ccccc3)CC[C@]3(C)[C@H](C(=O)C=C4[C@@]5(C)C=C(C#N)C(=O)C(C)(C)[C@@H]5CC[C@]43C)[C@@H]2C1`, for which the inhibition of growth at 1 µM in assay [3] and in assay [4] was more than 90% each time. The values for the half-inhibitory concentration (IC50) in assay [5], in assay [6] and in assay [7] were 0.441 µM, 0.343 µM and 1.43 µM, respectively.
With `CC1(C)CC[C@]2(C(=O)NCCCC(=O)OCC#CCOc3no[n+]([O-])c3S(=O)(=O)c3ccccc3)CC[C@]3(C)[C@H](C(=O)C=C4[C@@]5(C)C=C(C#N)C(=O)C(C)(C)[C@@H]5CC[C@]43C)[C@@H]2C1`, the inhibition of growth at 1 µM in assay [3] and in assay [4] was more than 90% in each case. The IC50 in assay [5] came out at 0.504 µM; in assay [6] it was 0.381 µM; in assay [7], 1.7 µM.
`O=c1[nH]cc(F)c(=O)[nH]1` [FLUOROURACIL]: the IC50 is 0.91 µM in assay [5] and 36.6 µM in assay [6].
For `CC1(C)CC[C@]2(C(=O)NCCC(=O)OCC#CCOc3no[n+]([O-])c3S(=O)(=O)c3ccccc3)CC[C@]3(C)[C@H](C(=O)C=C4[C@@]5(C)C=C(C#N)C(=O)C(C)(C)[C@@H]5CC[C@]43C)[C@@H]2C1`, the inhibition of growth at 1 µM in assay [3] and in assay [4] was more than 90% throughout. The half-inhibitory concentration (IC50) in assay [5] came to 0.379 µM; in assay [6], 0.462 µM; in assay [7], 1.47 µM.
For `CC1(C)CC[C@]2(C(=O)NCC(=O)OCCOCCOc3no[n+]([O-])c3S(=O)(=O)c3ccccc3)CC[C@]3(C)[C@H](C(=O)C=C4[C@@]5(C)C=C(C#N)C(=O)C(C)(C)[C@@H]5CC[C@]43C)[C@@H]2C1`, the inhibition of growth at 1 µM in assay [3] and in assay [4] was more than 90% each time. Moreover, the values for the IC50 in assay [5], in assay [6] and in assay [7] were 0.872 µM, 0.562 µM and 3.13 µM, respectively.
`CC1(C)CC[C@]2(C(=O)N3CCC[C@H]3C(=O)OCCCCOc3no[n+]([O-])c3S(=O)(=O)c3ccccc3)CC[C@]3(C)[C@H](C(=O)C=C4[C@@]5(C)C=C(C#N)C(=O)C(C)(C)[C@@H]5CC[C@]43C)[C@@H]2C1`: the result with HCT-8 [1], in the assay with HCT-8 [2] and with CCD-841CoN was inactive.
Take `O=S(=O)(c1ccccc1)c1c(OCC#CCO)no[n+]1[O-]`: the figures for the half-maximal inhibitory concentration (IC50) in assay [5] and in assay [6] were 33.5 µM and 36.6 µM, respectively.
As for `CC1(C)CC[C@]2(C(=O)NCC(=O)OCCCCCCOc3no[n+]([O-])c3S(=O)(=O)c3ccccc3)CC[C@]3(C)[C@H](C(=O)C=C4[C@@]5(C)C=C(C#N)C(=O)C(C)(C)[C@@H]5CC[C@]43C)[C@@H]2C1`, the inhibition of growth at 1 µM in assay [3] and in assay [4] was more than 90% in each case. Moreover, the IC50 in assay [5] came to 0.356 µM; in assay [6] it was 0.339 µM; in assay [7] it was 1.42 µM.
Consider `CC1(C)CC[C@]2(C(=O)NCC(=O)OCCCOc3no[n+]([O-])c3S(=O)(=O)c3ccccc3)CC[C@]3(C)[C@H](C(=O)C=C4[C@@]5(C)C=C(C#N)C(=O)C(C)(C)[C@@H]5CC[C@]43C)[C@@H]2C1`, for which the inhibition of growth at 1 µM in assay [3] and in assay [4] was more than 90% throughout. Moreover, the figures for the IC50 in assay [5], in assay [6] and in assay [7] were 0.55 µM, 0.38 µM and 1.73 µM, respectively.
